# Laboratory results from paper PMC10245936 (bioRxiv, 2023).
# “And” between values parts separate entries of the source, which are not always exact repeats. Equal entries are not always repeated.
# Tests used:
# [1] = standard adult NTZ dose, one 500 mg tablet by mouth twice daily; cited from earlier work
# [2] = tested on: GI.1-based HuNoV replicon; conditions: Huh7 liver cells; cited from earlier work
# [3] = tested on: 3 different GII.4 HuNoV isolates; conditions: fetal ileum-derived 3D HIEs; non-cytotoxic concentration; cited from earlier work
# [4] = tested on: HuNoV; conditions: HIE monolayers; cited from earlier work
# [5] = tested on: J2 HIE line; assay: HIE viability, CellTiter-Glo 2.0 Cell Viability Assay; type: cell-based, human; conditions: J2 HIEs, 24 h
# [6] = tested on: GII.4 Sydney [P31] HuNoV; assay: HuNoV replication; type: cell-based, human norovirus; conditions: for SI: CC50 over EC50, J2 HIE line
# Method in brief: (§1)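 Differentiated monolayers (24 h INTp, then 5 days INTd) received 100 TCID50 (TCID50 per genotype and HIE line by Reed-Muench) with compound in CMGF- plus 500 μM GCDCA for 1–2 h at 37°C. Cells were washed 3 times, then kept in compound-containing INTd with GCDCA for 24 h. Five ascending concentrations; vehicle 1% DMSO or 2% H2O final. Genome equivalents by RT-qPCR against a standard curve. Triplicate wells, duplicate qPCR. Dunnett versus vehicle; EC50/EC90 by nonlinear regression (top fixed at 100); SI = CC50/EC50.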
# [7] = tested on: J2 HIEs; assay: Preliminary dose-range cytotoxicity assessment; type: cell-based, human; conditions: for monolayer integrity and propidium iodide staining: 24 h
# [8] = tested on: adult jejunal HIE line (J2) monolayers; conditions: cited from earlier work
# [9] = tested on: HuNoV; conditions: chronically infected HuNoV patients; cited from earlier work
# [10] = tested on: GII.3[P21] HuNoV; assay: HuNoV replication; type: cell-based, human norovirus
# Method in brief: as §1
# [11] = HIE viability, CellTiter-Glo 2.0 Cell Viability Assay; type: cell-based; conditions: human, IL2004 HIE line monolayers
# Method in brief: (§2)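 CellTiter-Glo 2.0 read as directed by the manufacturer on 5-day-differentiated monolayers. Triplicate wells were given vehicle or compound in virus-free incubation medium for 24 h. CC50 from nonlinear regression of percent viability, with the bottom fixed at 0.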
# [12] = tested on: GII.17[P13] HuNoV; assay: HuNoV replication; type: cell-based, human norovirus
# Method in brief: as §1
# [13] = tested on: GII.4 Sydney [P31] virus; conditions: adult jejunal HIE line plated as monolayers; cited from earlier work
# [14] = tested on: HuNoV; conditions: HuNoV-infected, otherwise healthy patients, versus placebo; cited from earlier work
# [15] = tested on: HuNoV; conditions: 31 randomized patients, compared to placebo; ref NCT03395405; cited from earlier work
# [16] = tested on: 5 HuNoV strains; assay: Antiviral pipeline, summary over all HuNoV strains and HIE lines tested; type: cell-based; conditions: Norovirus, in Homo sapiens
# Method in brief: as §1
# [17] = tested on: J4FUT2 HIE line; assay: HIE viability, CellTiter-Glo 2.0 Cell Viability Assay; type: cell-based, human; conditions: J4FUT2 HIEs, 24 h
# [18] = tested on: GI.1[P1] HuNoV; assay: HuNoV replication; type: cell-based, human norovirus; conditions: for EC90: 100 TCID50
# Method in brief: as §1
# [19] = tested on: GII.4 Sydney [P16] HuNoV; assay: HuNoV replication; type: cell-based, human norovirus; conditions: for SI: CC50 over EC50; for EC50 / EC90: 100 TCID50, 24 h
# Method in brief: as §1
# [20] = HIE viability, CellTiter-Glo 2.0 Cell Viability Assay; type: cell-based; conditions: human, D2004 HIE line monolayers
# Method in brief: as §2
# [21] = as above; type: cell-based; conditions: human, J2004 HIE line monolayers
# Method in brief: as §2
# [22] = Norovirus, in Homo sapiens, 24 h
# [23] = Norovirus, in Homo sapiens, 24 h, read-out: inhibition of replication
# [24] = CC50 over EC50, J4FUT2 HIE line
# [25] = J4FUT2 HIEs, at 40 and 80 μM, 24 h
# [26] = Norovirus, in Homo sapiens, D2004 (duodenal) HIE line
# [27] = Norovirus, in Homo sapiens, IL2004 (ileal) HIE line
# [28] = Norovirus, in Homo sapiens, J2 HIE line
# [29] = Norovirus, in Homo sapiens, J2004 (jejunal) HIE line
structure (smiles),measurement,setting,value
O=C(Nc1ncc([N+](=O)[O-])s1)c1ccccc1O [tizoxanide],maximal concentrations of tizoxanide,[1],approximately 10 µg/mL and ~ 38 µM
same,replication of the replicon,[2],inhibited replication
same,replication of HuNoV isolates,[3],reduced replication
"C[C@@]1(O)[C@H](O)[C@@H](CO)O[C@H]1n1ccc(N)nc1=O [2’CMC, 2’-C-methylcytidine]",HuNoV replication,[4],inhibit HuNoV replication
same,cytotoxicity (luciferase-based viability assay),[5]; any concentration tested (up to 316 μM),not cytotoxic
same,SI,[6],> 31.6
same,reduction of replication,"[6]; J2 HIEs, between 3 – 316 μM, 24 h",0.12 – 2.65 log10
same,EC50,[6]; [22],10 µM
same,EC90,[6]; [22],54 µM
same,inhibition at 316 µM,[6]; [23],23.5 to 100%
"CC(=O)Oc1ccccc1C(=O)Nc1ncc([N+](=O)[O-])s1 [NTZ, nitazoxanide]",monolayer integrity and propidium iodide staining,[7]; 32 μM,monolayers were intact and had few dead or damaged cells
same,monolayer integrity and propidium iodide staining,[7]; 100 μM and above,disassociation of the monolayer
same,"cytotoxicity, CellTiter-Glo 2.0",[7]; highest concentrations (≥100 μM) of range 3 to 316 μM,high cytotoxicity and detachment of the monolayer
same,highest dose tested that kept the cell monolayers intact,[8]; J2 HIE monolayers,10 µM
same,HIE monolayer integrity,[8]; concentrations below 10 µM,intact
same,clinical outcome versus other or no treatments,[9],no differences were reported
same,SI,[10]; [24],4.5
same,average percent inhibition,[10]; [25],79.6 – 98.8%
same,EC50,[10]; [22],14.4 µM
same,EC90,[10]; [22],> 80 µM
same,inhibition at 20 µM,"[10]; Norovirus, in Homo sapiens, 24 h, read-out: average percent inhibition",39.7 to 55.2%
same,CC50 at 24 h,[11],57 µM
same,SI,[12]; [24],1.9
same,reduction in replication,"[12]; J4FUT2 HIEs, 80 μM, 24 h",1.5 log10
same,EC50,[12]; [22],33.4 µM
same,EC90,[12]; [22],> 80 µM
same,inhibitory activity on replication,[13],no inhibitory activity
same,viability,[5]; 80 μM,reduction in viability
same,symptom resolution,[14],symptom resolution significantly faster
same,replication of the replicon,[2],inhibited replication
same,clinical resolution of symptoms,[15],did not improve clinical resolution of symptoms
same,fecal viral load,[15],no effect
same,EC50,[16],≥ 10 µM
same,cell viability,"[17]; 80 μM, in tandem with GII.17 assay",significantly reduced cell viability
same,cytotoxicity,"[17]; 40 and 80 μM, in tandem with GII.3 assay",cytotoxic
same,average viability,[17]; in tandem with GI.1 assay,steady up to 40 μM but significantly reduced at 80 μM
same,SI,[6],1.9
same,reduction in replication,"[6]; J2 HIEs, 40 μM, 24 h",0.67 log10
same,reduction in replication,"[6]; J2 HIEs, 80 μM, 24 h",2.31 log10
same,EC50,[6]; [22],37.1 µM
same,EC90,[6]; [22],43 µM
same,inhibition at 40 µM,[6]; [23],76.7%
same,inhibition at 80 µM,[6]; [23],99.5%
same,SI,[18]; [24],2.7
same,EC90,"[18]; J4FUT2 HIE line, 24 h",76 µM
same,inhibition in replication,[18]; [25],72.3 – 98.2%
same,reduction of genome equivalents,[18]; [25],0.6 – 1.8 log10
same,EC50,[18]; [22],27.4 µM
same,EC90,"[18]; Norovirus, in Homo sapiens, 24 h, J4FUT2 HIE line",76.3 µM
same,inhibition of replication (significance),"[19]; 40 μM, duodenal D2004 HIEs",significantly inhibitory
same,inhibition of replication (significance),"[19]; 80 μM, across J2, D2004, J2004, IL2004 HIE lines",significantly inhibitory
same,SI,[19]; D2004 HIE line,1.2
same,SI,[19]; IL2004 HIE line,1.4
same,SI,[19]; J2 HIE line,4.0
same,SI,[19]; J2004 HIE line,1.2
same,EC50,[19]; J2 HIE line,12.9 µM
same,EC50,[19]; [26],42.8 µM
same,EC90,[19]; [26],> 80 µM
same,EC50,[19]; [27],40 µM
same,EC90,[19]; [27],46 µM
same,EC50,[19]; [28],12 µM
same,EC90,[19]; [28],> 80 µM
same,EC50,[19]; [29],53.9 µM
same,EC90,[19]; [29],> 80 µM
same,SIs,"[19]; span over duodenal, jejunal, and ileal lines derived from the same donor",1.2 – 1.4
same,CC50 at 24 h,[20],50.9 µM
same,replication of HuNoV isolates,[3],reduced replication
same,CC50 at 24 h,[21],63.1 µM
